Assay results from ChEMBL document CHEMBL2169822, “Discovery and optimization of 1,3,4-trisubstituted-pyrazolone derivatives as novel, potent, and nonsteroidal farnesoid X receptor (FXR) selective antagonists” (J Med Chem, 2012).
The source made the active and inactive calls. No cut-off for these calls is given here.

Tests used:
[1] = target: T1, Peroxisome proliferator-activated receptor gamma (Homo sapiens) (UniProt P37231); experiment: Agonist activity at recombinant PPARgamma LBD expressed in HEK293T cells co-expressing GAL4 DBD at 20 uM by transactivation assay; assay type: functional, cell-based; conditions: HEK-293T
T1 sequence (whole entry): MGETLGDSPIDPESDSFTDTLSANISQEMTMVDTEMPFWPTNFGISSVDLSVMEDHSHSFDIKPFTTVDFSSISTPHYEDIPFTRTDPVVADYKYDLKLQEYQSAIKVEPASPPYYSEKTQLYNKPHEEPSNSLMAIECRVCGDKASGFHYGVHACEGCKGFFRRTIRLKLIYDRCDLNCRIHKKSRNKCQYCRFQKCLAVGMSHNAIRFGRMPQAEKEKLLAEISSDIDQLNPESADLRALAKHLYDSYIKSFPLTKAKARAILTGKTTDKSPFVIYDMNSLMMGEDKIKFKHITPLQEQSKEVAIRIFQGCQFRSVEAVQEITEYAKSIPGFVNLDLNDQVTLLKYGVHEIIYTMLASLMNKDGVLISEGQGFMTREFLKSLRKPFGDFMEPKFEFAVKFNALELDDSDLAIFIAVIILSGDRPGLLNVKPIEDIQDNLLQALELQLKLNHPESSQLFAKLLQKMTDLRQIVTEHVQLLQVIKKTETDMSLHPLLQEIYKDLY
Procedure, shortened: (§1)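 One-hybrid assay in HEK293T cells cotransfected with a Gal4 DBD–NR-LBD fusion (RXRα, LXRα, GR, PR, PPARδ or PPARγ) plus UAS-TK-Luc reporter. Compound was 20 μM, given alone or with agonist: 9cRA 0.1 μM (RXRα), TO901317 0.5 μM (LXRα), dexamethasone 50 nM (GR), progesterone 100 nM (PR), GW1516 10 μM (PPARδ), rosiglitazone 10 μM (PPARγ). Luciferase read-out; three independent experiments.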

[2] = target: T2, Peroxisome proliferator-activated receptor delta (Homo sapiens) (UniProt Q03181); experiment: Agonist activity at recombinant PPARdelta LBD expressed in HEK293T cells co-expressing GAL4 DBD at 20 uM by transactivation assay; assay type: functional, cell-based; conditions: HEK-293T; procedure, shortened: as §1
T2 sequence (whole entry): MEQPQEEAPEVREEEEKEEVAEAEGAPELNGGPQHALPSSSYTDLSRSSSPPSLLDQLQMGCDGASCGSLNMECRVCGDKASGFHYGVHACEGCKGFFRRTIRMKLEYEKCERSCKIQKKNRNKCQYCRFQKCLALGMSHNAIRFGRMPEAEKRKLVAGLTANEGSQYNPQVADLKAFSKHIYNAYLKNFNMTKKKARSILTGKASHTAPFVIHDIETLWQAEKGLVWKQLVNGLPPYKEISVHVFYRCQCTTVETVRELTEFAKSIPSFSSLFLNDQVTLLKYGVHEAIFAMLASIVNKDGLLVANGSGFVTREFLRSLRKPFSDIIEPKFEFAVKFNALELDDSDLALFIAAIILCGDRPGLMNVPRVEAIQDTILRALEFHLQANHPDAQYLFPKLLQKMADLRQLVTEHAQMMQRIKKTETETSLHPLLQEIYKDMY

[3] = Oral bioavailability in Sprague-Dawley rat at 50 mg/kg by LC-MS/MS analysis; assay type: ADME, organism-based; conditions: in vivo
Mus musculus [4] = experiment: Reduction of total serum cholesterol level in cholesterol-fed C57BL/6 mouse at 50 to 100 mg/kg, po after 10 days; assay type: functional; set-up: scale not given: the % may be the effect or the level left; conditions: dose mg/kg 50-100
Procedure, shortened: (§2)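 Male C57BL/6 mice, 8–12 weeks old, were randomized into five groups of nine. Control mice had ground chow; the other groups had chow with 2% cholesterol. Compound (50 or 100 mg/kg) or reference (100 mg/kg) was suspended in 0.5% CMC-Na and given by oral gavage; control and vehicle mice got 0.5% CMC-Na. Serum and hepatic triglyceride and total cholesterol were measured.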

Mus musculus [5] = experiment: Reduction of serum triglyceride level in cholesterol-fed C57BL/6 mouse at 50 mg/kg, po after 10 days; assay type: functional; set-up: scale not given: the % may be the effect or the level left; procedure, shortened: as §2
[6] = target: T3, Bile acid receptor (Homo sapiens) (UniProt Q96RI1); experiment: Antagonist activity at human FXR in human HepG2 cells assessed as reduction in cholesterol level after 24 hrs; assay type: functional, cell-based
T3 sequence (whole entry): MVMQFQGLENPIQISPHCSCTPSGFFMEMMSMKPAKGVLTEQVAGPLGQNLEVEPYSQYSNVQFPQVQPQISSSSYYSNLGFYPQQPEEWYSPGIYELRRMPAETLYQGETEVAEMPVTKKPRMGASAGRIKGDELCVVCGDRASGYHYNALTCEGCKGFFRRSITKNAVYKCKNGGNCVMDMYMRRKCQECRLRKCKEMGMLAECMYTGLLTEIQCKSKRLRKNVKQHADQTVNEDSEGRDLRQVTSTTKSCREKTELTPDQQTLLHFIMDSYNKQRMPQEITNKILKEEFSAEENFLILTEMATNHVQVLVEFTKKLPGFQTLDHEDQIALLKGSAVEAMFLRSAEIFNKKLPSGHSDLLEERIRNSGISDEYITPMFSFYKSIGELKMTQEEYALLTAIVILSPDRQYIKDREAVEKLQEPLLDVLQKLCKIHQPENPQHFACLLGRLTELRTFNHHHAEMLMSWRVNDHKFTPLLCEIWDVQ
Procedure, shortened: (§3)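 HepG2 cells were serum-starved overnight in FBS-free DMEM, then given DMSO or compound for 24 h in serum-free DMEM. Cells were lysed in RIPA buffer, sonicated on ice and centrifuged at 12000 rpm, 4 °C. Triglyceride and total cholesterol in the cleared lysate were measured by kits, with total protein by BCA. At least three experiments.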

[7] = target: T3, Bile acid receptor (Homo sapiens); experiment: Antagonist activity at human FXR in human HepG2 cells assessed as reduction in cholesterol level at 10 uM after 24 hrs; assay type: functional, cell-based; procedure, shortened: as §3
[8] = target: T3, Bile acid receptor (Homo sapiens); experiment: Antagonist activity at human FXR in human HepG2 cells assessed as inhibition of CDCA induced SHP gene expression at 5 to 40 uM after 24 hrs by RT-PCR analysis; assay type: functional, cell-based
Procedure, shortened: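 HepG2 cells in 6-well plates were treated with varied concentrations of compound, with or without 100 μM CDCA, for 24 h. Total RNA was taken with TRIzol and cDNA made by reverse transcription. Cyp7A1, SHP, BSEP and SREBP1c mRNA were measured by quantitative RT-PCR and normalized to β-actin. Three independent experiments.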

- Activity [1]: < 15.2%
- Activity [2]: inactive
- bioavailability [3]: < 5%
- inhibition [6]: Dose-dependent effect
- inhibition [7]: 27.1%
- inhibition [8]: Active
Structure (SMILES): COc1cc(/C=C2\C(=O)N(c3cccc([N+](=O)[O-])c3)N=C2c2ccccc2)ccc1O
- Activity (Mus musculus [4]): 17.2%
- Activity (Mus musculus [5]): 48.4%
